One data set deals with J774.1. Put plainly: Inhibition of nitric oxide production in LPS induced mouse J774.1 cells. Format: functional, cell-based. In short, it runs like this:
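J774.1 cells are grown in DMEM with 10% FCS, penicillin and streptomycin. Adherent cells are plated at 1 × 10^5 cells/well and left 6 h at 37 °C in 5% CO2. Fresh medium with LPS 1 µg/mL and the compound at a range of concentrations is added for 24 h. Nitrite in the supernatant is measured with Griess reagent (10 min, room temperature, A550), with medium blank subtracted. % inhibition is taken against LPS-only wells. L-NMMA is the positive control.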

Data set [1] in a line: Cytotoxicity against LPS induced mouse J774.1 cells by MTT assay. Format: cell-based. The method, boiled down: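 LPS-stimulated J774.1 cells from the NO assay (1 × 10^5 cells/well, 24 h with LPS 1 µg/mL plus compound). After the supernatant is taken off, cells get fresh medium with MTT 2 mg/mL for 3 h at 37 °C in 5% CO2. Formazan is dissolved in DMSO and absorbance is read at 550 nm.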
A general note: Formazan colour is commonly taken as a measure of viable cells.

A short description of data set [2]: Inhibition of NO production in LPS induced mouse J774.1 cells by Griess assay.

Data on 8 molecules can be found in ChEMBL document CHEMBL1143072, “Nitric oxide production inhibitory activity of flavonoids contained in trunk exudates of Dalbergia sissoo” (J Nat Prod, 2008).

By IC50 is commonly meant the point on the concentration scale where inhibition reaches its midpoint. Read a low IC50 as inhibition by little substance. In the case of `C=C[C@H](C1=CC(=O)C(OC)=CC1=O)c1ccccc1`, 38.8 µM corresponded to half-maximal inhibition in the data set with J774.1 (IC50).
Take `C=C[C@H](C1=CC(=O)C(OC)=CC1=O)c1ccc(O)cc1`: in the data set on J774.1, 11.5 µM corresponded to half-maximal inhibition (IC50). Besides, the Activity in data set [1] was over 100 µM.
The molecule `C=C[C@H](C1=CC(=O)C=CC1=O)c1ccccc1` had an IC50 in the data set on J774.1 of 39.7 µM.
Molecule `C=CC(c1ccccc1)C1(O)C(=O)C=C(OC)C(=O)C1O` (configuration not stated) registered an IC50 in the data set with J774.1 of 3.19 µM. The same molecule had an Activity in data set [1] of over 100 µM.
The corresponding values for `COc1ccc(C(=O)/C=C/c2ccccc2)c(O)c1` are 5.4 µM and over 25 µM.
`C=C[C@@H](c1ccccc1)c1cc(O)ccc1O` showed an IC50 in the data set with J774.1 of 31.6 µM.
With `CNC(=N)NCCC[C@H](N)C(=O)O` [TILARGININE], the values for the IC50 (in the data set with J774.1; in data set [2]) were 31.6 µM and 27.1 µM, respectively.
Molecule `COC1=CC(O)(C/C=C/c2ccccc2)C(OC)=CC1=O` (configuration not stated) displayed an IC50 with J774.1 of 6.22 µM.
